Rows were chosen to be rich in hits. Some 2.5% of all compounds tested hit in one or more screens of this group.
eLon inh: inhibits E. coli Lon protease | P0A9M0 | purified E. coli Lon protease, fluorescence polarization | inhibition, % at 7.94 µM | hit rate 0.42% among 360,000 | AID 602123; in the data active means inhibition above about 13%, passing the limit was not always enough
PRMT1 FP inh: PRMT1 (human) inhibition, primary screen. recombinant PRMT1, activity-based probe fluorescence polarization. inhibition, % at 2.79 µM. hit rate 1.3% among 370,000;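 active means inhibition above about 21% made by adding two undisclosed values, limit read from the data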
Target sequence (Q99873 whole entry, looked up): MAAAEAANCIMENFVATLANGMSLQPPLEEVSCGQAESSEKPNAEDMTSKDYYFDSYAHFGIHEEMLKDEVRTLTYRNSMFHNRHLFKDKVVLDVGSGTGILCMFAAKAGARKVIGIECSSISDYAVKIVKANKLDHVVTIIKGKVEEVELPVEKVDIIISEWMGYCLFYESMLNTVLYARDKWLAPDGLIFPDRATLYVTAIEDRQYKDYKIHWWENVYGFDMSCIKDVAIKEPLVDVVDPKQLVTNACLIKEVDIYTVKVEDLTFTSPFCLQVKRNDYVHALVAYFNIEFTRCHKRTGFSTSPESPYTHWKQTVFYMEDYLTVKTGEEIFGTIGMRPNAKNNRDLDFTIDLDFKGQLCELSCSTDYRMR
PAD4 inh: PAD4 (human) enzyme inhibition; recombinant PAD4, RCA probe fluorescence polarization; hit rate 0.41% among 330,000; inhibition, % at 6.36 µM; AID 485272; Q9UM07;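 active means percent inhibition above a cutoff equal to the mean of all tested compounds plus 3 SD, cut at about 15% in these data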
GSTO1 counter: GSTO1 inhibition, counter-screen for RBBP9 inhibitors; P78417; recombinant GSTO1, activity-based probe fluorescence polarization; inhibition, % at 5.96 µM; hit rate 1.1% among 300,000; AID 1974;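 active means inhibition above the campaign mean inhibition plus 3 SD, cut at about 35% in these data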
Target sequence (P78417 whole entry, looked up): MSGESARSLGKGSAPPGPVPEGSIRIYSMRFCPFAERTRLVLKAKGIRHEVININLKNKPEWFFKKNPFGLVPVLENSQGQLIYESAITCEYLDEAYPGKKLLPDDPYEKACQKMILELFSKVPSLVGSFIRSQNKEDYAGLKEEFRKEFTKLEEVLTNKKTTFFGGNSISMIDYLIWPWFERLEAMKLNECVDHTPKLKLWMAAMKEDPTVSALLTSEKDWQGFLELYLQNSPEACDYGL
TDP2 absorb: blocks human TDP2 phosphodiesterase activity. recombinant TDP2, T5PNP hydrolysis, p-nitrophenol absorbance 415 nm. inhibition, % at 12.8 µM. hit rate 0.34% among 370,000;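 active means inhibition above the mean of all tested compounds plus 3 SD, set per campaign, cut at about 25% in these data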
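Incubation: 2 h at 37 °C; Test system: recombinant human TDP2; Quantity: enzyme 120 nM; Read-out basis: percent inhibition; Medium: 50 mM Tris-HCl pH 7.5 with Mg2+, KCl, DTT, BSA; Repeats: single replicate; Compound: 12.8 µM single point, 1% DMSO; Signal: epi absorbance; Reagent: 5 mM T5PNP chromogenic substrate; Benchmarks: no-enzyme high, DMSO-plus-enzyme low.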
GSTO1 inh conf: GSTO1 (human) inhibition, confirmation. recombinant GSTO1, probe fluorescence polarization. shares compounds with GSTO1 counter. AID 2176. hit rate 54% among 2,400. inhibition, % at 5.96 µM;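 active means inhibition above the primary screen's cutoff, its mean inhibition plus 3 SD, cut at about 35% in these data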;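 further: loss of polarization as inhibitors block binding of rhodamine sulfonate ester activity probe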
Large screens that a line does not name were inactive (follow-up assays come after a bar, where shown).

CC/C(=N/O)c1cnnc(SC)n1	none
CCCCNC(=O)Oc1c(Br)cc2sc(=O)oc2c1Br	GSTO1 counter 66 (no result: eLon inh, PRMT1 FP inh, TDP2 absorb) | GSTO1 inh conf inactive
Cc1cc(Cl)c2oc(C(=O)N(C)C3CCOC3)c(C)c2c1 (stereo unspecified)	none
O=C(NCCCn1ccnc1)c1ccc(Cl)c(Cl)c1	none
CCCCNC(=O)NC1(C(F)(F)F)Oc2ccccc2O1	GSTO1 counter 55 | GSTO1 inh conf inactive
CCn1nc(C)cc1C(=O)N1CCCC(N2CCN(c3cccc(Cl)c3)CC2)C1 (stereo unspecified)	GSTO1 counter 47 | GSTO1 inh conf inactive
COc1cc2c(cc1NC(=O)CSc1nnc(-c3ccccc3F)n1-c1ccc(C)cc1)oc1ccccc12	none (no result: eLon inh, PAD4 inh, GSTO1 counter)
Clc1ss/c(=N\c2ccccn2)c1Cl	GSTO1 counter 61 | GSTO1 inh conf 45
CC(=O)c1cc(O)c2ccccc2c1O	PRMT1 FP inh 45, GSTO1 counter 46, TDP2 absorb 42 | GSTO1 inh conf 39
Cc1ccc(NC(=O)CSc2nnc(C)c(=O)n2N)cc1Cl	none
Cc1ccc(C(=O)OCn2ncc(Cl)c(Cl)c2=O)cc1	PAD4 inh 20, GSTO1 counter 45 | GSTO1 inh conf 46
COc1ccc(OC)c(NC(=O)NC2(C(F)(F)F)Oc3ccccc3O2)c1	GSTO1 counter 56 | GSTO1 inh conf inactive
CCN(CC)CCCn1c(=S)[nH]c2cc(OC)c(OC)cc2c1=O	none
CCOC(=O)[C@]12CCCC=C1N(Cc1ccc(OC)cc1)C(=O)[C@@H]2CC(=O)N1CCN(C(=O)c2ccco2)CC1	none (no result: eLon inh, PAD4 inh, GSTO1 counter)
C[C@H](NC(=O)c1ccco1)C(=O)Nc1ccc(C#N)cc1	none
COCC(=O)N1CC[C@H]2[C@@H]1c1cc(-c3cccc(OC)c3)ccc1N(C)[C@H]2CO	none (no result: eLon inh, PAD4 inh, GSTO1 counter)
CCOC(=O)C1CCN(C(=O)c2c(C)oc3c2C(=O)c2ccccc2C3=O)CC1	GSTO1 counter 44 | GSTO1 inh conf 48
CC(C)C[C@H]1COc2cccc(F)c2S(=O)(=O)N1Cc1cn(CCC2OCCO2)nn1	none (no result: eLon inh, PAD4 inh, GSTO1 counter)
CC(=O)c1c(C)[nH]c(=S)c(C#N)c1-c1ccc(Cl)cc1	none
CC1=C(C#N)C(=O)N(C2CCS(=O)(=O)C2)C(=O)/C1=C\c1ccco1 (stereo unspecified)	GSTO1 counter 87 (no result: eLon inh, PRMT1 FP inh, TDP2 absorb) | GSTO1 inh conf 73
O=C(O)CC1S/C(=N/N=C/c2ccc(-c3ccc(Cl)cc3[N+](=O)[O-])o2)NC1=O (stereo unspecified)	GSTO1 counter 50 | GSTO1 inh conf inactive
CCN(Cc1cn(Cc2ccc(C)cc2)nn1)S(=O)(=O)c1ccccc1Br	none (no result: eLon inh, PAD4 inh, GSTO1 counter)
CCN1CCN(C2=C(NS(=O)(=O)c3ccc(NC(C)=O)cc3)C(=O)c3ccccc3C2=O)CC1	GSTO1 counter 50 | GSTO1 inh conf inactive
O=C(CSc1nc2ccccc2o1)N/N=C/c1ccc(O)c(O)c1	GSTO1 counter 57 | GSTO1 inh conf inactive
COC(=O)[C@]12C[C@H](CC(=O)NCc3ccc(OC)c(OC)c3)C(=O)N(CCC3=CCCCC3)C1=C[C@H](C1CCCC1)O[C@@H]2C	none (no result: eLon inh, PAD4 inh, GSTO1 counter)
CCN1CCC(NCCc2ccc(F)cc2)CC1	none
O=S(=O)(O)c1cc(O)c2c(O)c(N=Nc3cc(Cl)ccc3O)c(S(=O)(=O)O)cc2c1	eLon inh 45, GSTO1 counter 62 (no result: PRMT1 FP inh, TDP2 absorb) | GSTO1 inh conf 73
COC(=O)[C@]12C[C@H](CC(=O)NCc3cccc4ccccc34)C(=O)N(Cc3ccco3)C1=C[C@H](C(C)(C)C)O[C@@H]2C	none (no result: eLon inh, PAD4 inh, GSTO1 counter)
Cc1[nH]n(-c2ccccc2)c(=O)c1/C=N/N1CCOCC1	none
O=C(N/N=C/c1ccc([N+](=O)[O-])o1)c1ccc(NS(=O)(=O)c2cccs2)cc1	GSTO1 counter 55 | GSTO1 inh conf inactive
C=CCN1C=C2C(=O)C(C)(OC(=O)CCC(=O)OC)C(=O)C(Br)=C2C=C1c1ccc(OC)cc1 (stereo unspecified)	GSTO1 counter 61 (no result: PRMT1 FP inh, TDP2 absorb) | GSTO1 inh conf 69
O=C(c1cccnc1)N1CCN(Cc2cccc(F)c2)CC1	none
COCCN1C=C2C(=O)C(C)(OC(=O)CCC(=O)OC)C(=O)C(Br)=C2C=C1c1ccc(OC)cc1 (stereo unspecified)	GSTO1 counter 55 (no result: PRMT1 FP inh, TDP2 absorb) | GSTO1 inh conf 61
O=C(CSc1nnc(-c2ccco2)o1)c1ccc(F)c(F)c1	GSTO1 counter 38 | GSTO1 inh conf inactive
COc1ccccc1N1C(=O)CC(N(O)c2ccccc2)C1=O (stereo unspecified)	none
Cc1cc(C)n2cc(CSCc3ccco3)nc2n1	none
Nc1ccc(Oc2ncccn2)cc1	GSTO1 counter 65 | GSTO1 inh conf inactive
c1nc(NCC2CCOC2)c2cc(-c3ccc4c(c3)OCO4)ccc2n1 (stereo unspecified)	none (no result: eLon inh, PAD4 inh, GSTO1 counter)
COc1ccc2nc(C)cc(SCC(=O)N/N=C/c3ccc(O)c(O)c3)c2c1	GSTO1 counter 51 | GSTO1 inh conf inactive
CC(=O)Nc1ccc(S(=O)(=O)NC2=C(N3CCN(C)CC3)C(=O)c3ccccc3C2=O)cc1	GSTO1 counter 43 | GSTO1 inh conf 38
CC(=O)Nc1ccc(C(=O)OCC(=O)c2cccc([N+](=O)[O-])c2)cc1	none
c1ccc(-c2cc(-c3nnc4sc(Cc5cccs5)nn34)[nH]n2)cc1	none (no result: eLon inh, PAD4 inh, GSTO1 counter)
COc1ccc(S(=O)(=O)N(C(=O)c2ccco2)c2cc3sc(=O)oc3c3ccccc23)cc1	PRMT1 FP inh 94, GSTO1 counter 64 | GSTO1 inh conf inactive
Cc1cccc(/C=N/n2c(-c3cc(-c4ccccc4)n[nH]3)n[nH]c2=S)c1	none
COC(=O)[C@]12C[C@H](CC(=O)NCc3cccs3)C(=O)N(CCC3=CCCCC3)C1=C[C@H](C(C)C)O[C@@H]2C1CC1	none (no result: eLon inh, PAD4 inh, GSTO1 counter)
C=CC[C@H]1c2ccccc2[C@H]2N3N=Cc4ccccc4[C@H]3[C@H](CCCC)C(=O)N2N1C(=O)c1ccccc1	none (no result: eLon inh, PAD4 inh, GSTO1 counter)
COc1ccc(C(=O)CSc2nnc(-c3n[nH]c4c3CCC4)n2N)cc1OC	none (no result: eLon inh, PAD4 inh, GSTO1 counter)
Cc1oc2c(c1C(=O)N1CCC(C)CC1)C(=O)c1ccccc1C2=O	GSTO1 counter 40 (no result: eLon inh) | GSTO1 inh conf inactive
COc1ccc(C(=O)Cn2c(NCCO)nc3ccccc32)cc1OC	none
O=C(c1cccs1)[C@@H]1[C@@H]2C(=O)N(Cc3ccc4c(c3)OCO4)C(=O)[C@@H]2C2c3ccccc3C=CN21 (stereo partly specified)	GSTO1 counter 38 (no result: eLon inh, PRMT1 FP inh, TDP2 absorb) | GSTO1 inh conf inactive
N#CC(C#N)=c1ccc2c(c1)NC1(CCCCC1)N=2	GSTO1 counter 68 | GSTO1 inh conf 50
O=C1N=C(N2CCOCC2)S/C1=C/c1cc2c(cc1[N+](=O)[O-])OCO2	GSTO1 counter 64 | GSTO1 inh conf 48
CCOC(=O)N1CC=C2C(C#N)=C(N)C(C#N)(C#N)[C@H](c3ccccc3OCC)[C@H]2C1	none
Cc1nc2sc3c(c2c(=O)n1N)CCC3	none
CC(C)NC1=C(Cl)C(=O)c2ccccc2C1=O	GSTO1 counter 65 | GSTO1 inh conf inactive
